Results taken from ChEMBL document CHEMBL1255504, “Functional profiling of p53-binding sites in Hdm2 and Hdmx using a genetic selection system” (Bioorg Med Chem, 2010).
Blank lines part the entries; values can stand above or below the molecule they belong to. Calls of active or inactive are those of the source. No cut-off for these calls is given here. Where a SMILES comes first, the peptide text is derived from it. The star is where a group is joined. Isobutyryl = CC(C)C(=O)*; Piperidide = C1CCN(*)CC1; Cbz = O=C(OCc1ccccc1)*; PhAc = O=C(Cc1ccccc1)*; Boc = CC(C)(C)OC(=O)*; NHBn = c1ccc(CN*)cc1; Piv = CC(C)(C)C(=O)*; NHtBu = CC(C)(C)N*

Tests used:
[1] = molecular target: T1, E3 ubiquitin-protein ligase Mdm2 (Homo sapiens, UniProt Q00987); assay: Inhibition of GST-tagged p53 binding to Hdm2 by ELISA
[2] = Solubility of the compound; assay type: physicochemical
[3] = molecular target: T2, Protein Mdm4 (Homo sapiens) (UniProt O15151); assay: Inhibition of GST-tagged MDMX expressed in Escherichia coli harboring integrated p53-MDMX protein assessed as blockade of enzyme-p53 interaction by beta-galactosidase assay; set-up: concentration or dose not given beside the values; conditions: concentration not given here
T2 sequence (whole entry): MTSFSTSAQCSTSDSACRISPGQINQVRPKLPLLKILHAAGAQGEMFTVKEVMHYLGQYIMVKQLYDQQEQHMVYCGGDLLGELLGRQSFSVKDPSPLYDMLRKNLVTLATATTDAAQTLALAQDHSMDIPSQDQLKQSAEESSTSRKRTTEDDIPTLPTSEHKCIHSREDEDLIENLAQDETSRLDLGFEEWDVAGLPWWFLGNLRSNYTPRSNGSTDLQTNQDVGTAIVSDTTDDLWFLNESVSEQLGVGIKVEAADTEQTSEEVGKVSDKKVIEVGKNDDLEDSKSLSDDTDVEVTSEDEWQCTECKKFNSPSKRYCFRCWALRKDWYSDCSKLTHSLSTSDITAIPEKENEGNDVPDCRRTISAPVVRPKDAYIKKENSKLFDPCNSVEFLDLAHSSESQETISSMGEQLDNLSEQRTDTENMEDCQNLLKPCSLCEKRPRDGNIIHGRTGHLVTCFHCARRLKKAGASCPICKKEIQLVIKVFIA
Summary of the method: (§1)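 E. coli reporter strain SNS126 (HIS3-KanR-lacZ) carrying chromosomally integrated DBD-fusion repressor halves (Hdm2–p53 or Hdmx–p53), transformed with SICLOPPS cyclic-peptide constructs and tested in both native and opposite strains. Cells grown on solid LB with 32 µM IPTG plus 9.7 µM L-arabinose; β-galactosidase measured by ONPG hydrolysis. % derepression = percent β-galactosidase enhancement relative to unrepressed (DBD-only) control.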

[4] = molecular target: T2, Protein Mdm4 (Homo sapiens); assay: Inhibition of GST-tagged MDMX expressed in Escherichia coli harboring integrated p53-Hmd2 protein assessed as blockade of enzyme-p53 interaction by beta-galactosidase assay; conditions: concentration not given here; summary of the method: as §1
[5] = molecular target: T2, Protein Mdm4 (Homo sapiens); assay: Inhibition of GST-tagged MDMX expressed in Escherichia coli harboring integrated p53-Hmd2 protein assessed as enzyme-p53 interaction by beta-galactosidase assay; set-up: concentration or dose not given beside the values; conditions: concentration not given here; summary of the method: as §1
[6] = molecular target: T2, Protein Mdm4 (Homo sapiens); assay: Inhibition of GST-tagged MDMX expressed in Escherichia coli harboring integrated p53-MDMX protein assessed as enhancement of enzyme-p53 interaction by beta-galactosidase assay; set-up: concentration or dose not given beside the values; conditions: concentration not given here; summary of the method: as §1
[7] = molecular target: T2, Protein Mdm4 (Homo sapiens); assay: Inhibition of GST-tagged MDMX expressed in Escherichia coli harboring integrated p53-Hmd2 protein assessed as enhancement of enzyme-p53 interaction by beta-galactosidase assay; set-up: concentration or dose not given beside the values; conditions: concentration not given here; summary of the method: as §1
[8] = molecular target: T2, Protein Mdm4 (Homo sapiens); assay: Inhibition of GST-tagged MDMX expressed in Escherichia coli harboring integrated p53-MDMX protein assessed as enzyme-p53 interaction by beta-galactosidase assay; set-up: concentration or dose not given beside the values; conditions: concentration not given here; summary of the method: as §1
[9] = molecular target: T1, E3 ubiquitin-protein ligase Mdm2; assay: Inhibition of GST-tagged Hdm2 expressed in Escherichia coli harboring integrated p53-MDMX protein assessed as enzyme-p53 interaction by beta-galactosidase assay; conditions: concentration not given here; summary of the method: as §1
Target sequence in this assay (Q00987 whole entry, looked up): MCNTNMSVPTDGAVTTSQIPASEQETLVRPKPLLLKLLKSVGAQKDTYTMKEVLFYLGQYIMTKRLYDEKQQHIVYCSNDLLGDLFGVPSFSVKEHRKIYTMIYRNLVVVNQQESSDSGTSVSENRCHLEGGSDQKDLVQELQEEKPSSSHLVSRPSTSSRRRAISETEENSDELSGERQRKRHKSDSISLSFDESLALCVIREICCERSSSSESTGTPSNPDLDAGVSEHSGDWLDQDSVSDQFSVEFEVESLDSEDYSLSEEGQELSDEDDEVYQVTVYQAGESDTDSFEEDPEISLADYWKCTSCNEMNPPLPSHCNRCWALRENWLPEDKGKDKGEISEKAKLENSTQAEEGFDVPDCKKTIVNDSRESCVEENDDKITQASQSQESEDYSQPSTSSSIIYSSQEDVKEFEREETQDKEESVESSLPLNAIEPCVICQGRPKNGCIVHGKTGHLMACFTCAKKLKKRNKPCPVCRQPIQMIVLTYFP

[10] = molecular target: T1, E3 ubiquitin-protein ligase Mdm2; assay: Inhibition of GST-tagged Hdm2 expressed in Escherichia coli harboring integrated p53-Hmd2 protein assessed as enzyme-p53 interaction by beta-galactosidase assay; conditions: concentration not given here; summary of the method: as §1
Target sequence in this assay (Q00987 whole entry, looked up): as above

[11] = molecular target: T1, E3 ubiquitin-protein ligase Mdm2; assay: Inhibition of GST-tagged Hdm2 expressed in Escherichia coli harboring integrated p53-Hmd2 protein assessed as blockade of enzyme-p53 interaction by beta-galactosidase assay; conditions: concentration not given here; summary of the method: as §1
Target sequence in this assay (Q00987 whole entry, looked up): as above

[12] = molecular target: T1, E3 ubiquitin-protein ligase Mdm2; assay: Inhibition of GST-tagged Hdm2 expressed in Escherichia coli harboring integrated p53-MDMX protein assessed as blockade of enzyme-p53 interaction by beta-galactosidase assay; conditions: concentration not given here; summary of the method: as §1
Target sequence in this assay (Q00987 whole entry, looked up): as above

[13] = molecular target: T1, E3 ubiquitin-protein ligase Mdm2; assay: Inhibition of GST-tagged Hdm2 expressed in Escherichia coli harboring integrated p53-Hmd2 protein assessed as enhancement of enzyme-p53 interaction by beta-galactosidase assay; conditions: concentration not given here; summary of the method: as §1
Target sequence in this assay (Q00987 whole entry, looked up): as above

[14] = molecular target: T1, E3 ubiquitin-protein ligase Mdm2; assay: Inhibition of GST-tagged Hdm2 expressed in Escherichia coli harboring integrated p53-MDMX protein assessed as enhancement of enzyme-p53 interaction by beta-galactosidase assay; conditions: concentration not given here; summary of the method: as §1
Target sequence in this assay (Q00987 whole entry, looked up): as above

Molecule: CC(C)(C)OC(=O)N[C@@H](CCCNC(=N)N)C(=O)N[C@@H](Cc1c[nH]c2ccccc12)C(=O)N[C@@H](Cc1ccccc1)C(=O)N1CCCCC1
inhibition [1]: inactive

Molecule: CC(C)COC(=O)N[C@@H](CCCNC(=N)N)C(=O)N[C@@H](Cc1c[nH]c2ccccc12)C(=O)N[C@@H](Cc1ccccc1)C(=O)NC(C)(C)C
inhibition [1]: inactive

Molecule: CC(C)COC(=O)N[C@@H](CCCNC(=N)N)C(=O)N[C@@H](Cc1c[nH]c2ccccc12)C(=O)N[C@@H](Cc1ccccc1)C(=O)NCc1ccccc1
inhibition [1]: inactive

Molecule: CC(C)(C)NC(=O)[C@H](Cc1ccccc1)NC(=O)[C@H](Cc1c[nH]c2ccccc12)NC(=O)[C@H](CCCNC(=N)N)NC(=O)OC(C)(C)C (Boc-Arg-Trp-Phe-NHtBu)
inhibition [1]: inactive

Molecule: CC(C)[C@H](NC(=O)[C@H](Cc1ccc(O)cc1)NC(=O)[C@H](Cc1ccc(O)cc1)NC(=O)[C@H](Cc1ccccc1)NC(=O)OC(C)(C)C)C(=O)N1CCCCC1 (Boc-FYYV-Piperidide)
solubility [2]: Insoluble

Molecule: N=C(N)NCCC[C@H](NC(=O)OCc1ccccc1)C(=O)N[C@@H](Cc1c[nH]c2ccccc12)C(=O)N[C@@H](Cc1ccccc1)C(=O)NCc1ccccc1 (Cbz-Arg-Trp-Phe-NHBn)
inhibition [1]: inactive

Molecule: N=C(N)NCCC[C@H](NC(=O)OCc1ccccc1)C(=O)N[C@@H](Cc1c[nH]c2ccccc12)C(=O)N[C@@H](Cc1ccccc1)C(=O)N1CCCCC1 (Cbz-Arg-Trp-Phe-Piperidide)
inhibition [1]: inactive

Molecule: CC(C)C(=O)N[C@@H](CCCNC(=N)N)C(=O)N[C@@H](Cc1c[nH]c2ccccc12)C(=O)N[C@@H](Cc1ccccc1)C(=O)NCc1ccccc1 (Isobutyryl-Arg-Trp-Phe-NHBn)
inhibition [1]: inactive

Molecule: N=C(N)NCCC[C@H](NC(=O)Cc1ccccc1)C(=O)N[C@@H](Cc1c[nH]c2ccccc12)C(=O)N[C@@H](Cc1ccccc1)C(=O)NCc1ccccc1 (PhAc-Arg-Trp-Phe-NHBn)
inhibition [1]: inactive

Molecule: CC(C)(C)NC(=O)[C@H](Cc1ccccc1)NC(=O)[C@H](Cc1c[nH]c2ccccc12)NC(=O)[C@H](CCCNC(=N)N)NC(=O)C(C)(C)C (Piv-Arg-Trp-Phe-NHtBu)
inhibition [1]: inactive

Molecule: CC[C@H](C)[C@@H]1NC(=O)[C@H](C)NC(=O)[C@H](C(C)C)NC(=O)[C@H](Cc2ccc(O)cc2)NC(=O)[C@H](Cc2ccc(O)cc2)NC(=O)[C@H](Cc2ccccc2)NC1=O (cyclo(AIFYYV))
Activity [1]: Dose-dependent effect | IC50 [1]: 209 µM

Molecule: H-CIFYYV-OH
inhibition [9]: 66% | inhibition [10]: 67% | inhibition [11]: 51% | inhibition [12]: 42% | inhibition [13]: 34% | inhibition [14]: 24%

Molecule: H-CIWWYM-OH
inhibition [9]: 70% | inhibition [10]: 41% | inhibition [11]: 12% | inhibition [12]: 49% | inhibition [13]: 8% | inhibition [14]: 29%

Molecule: H-CKAVLF-OH
inhibition [3]: 51% | inhibition [4]: 7% | inhibition [5]: 38% | inhibition [6]: 30% | inhibition [7]: 5% | inhibition [8]: 71%

Molecule: H-CLFFNY-OH
inhibition [3]: 47% | inhibition [4]: 18% | inhibition [5]: 45% | inhibition [6]: 28% | inhibition [7]: 12% | inhibition [8]: 69%

Molecule: H-CLWWYM-OH
inhibition [9]: 65% | inhibition [10]: 45% | inhibition [11]: 18% | inhibition [12]: 41% | inhibition [13]: 12% | inhibition [14]: 24%

Molecule: H-CRLLDF-OH
inhibition [3]: 49% | inhibition [4]: 7% | inhibition [5]: 38% | inhibition [6]: 29% | inhibition [7]: 5% | inhibition [8]: 70%

The remaining lines, values ahead:

inhibition [1]: inactive
Molecule: CC(C)(C)OC(=O)N[C@@H](CCCNC(=N)N)C(=O)N[C@@H](Cc1c[nH]c2ccccc12)C(=O)N[C@@H](Cc1ccccc1)C(=O)NCc1ccccc1 (Boc-Arg-Trp-Phe-NHBn)

solubility [2]: Insoluble
Molecule: CC[C@H](C)[C@H](NC(=O)OC(C)(C)C)C(=O)N[C@@H](Cc1ccccc1)C(=O)N[C@@H](Cc1ccc(O)cc1)C(=O)N[C@@H](Cc1ccc(O)cc1)C(=O)N[C@H](C(=O)N1CCCCC1)C(C)C (Boc-IFYYV-Piperidide)

inhibition [1]: inactive
Molecule: CC(C)C(=O)N[C@@H](CCCNC(=N)N)C(=O)N[C@@H](Cc1c[nH]c2ccccc12)C(=O)N[C@@H](Cc1ccccc1)C(=O)NC(C)(C)C (Isobutyryl-Arg-Trp-Phe-NHtBu)

inhibition [1]: inactive
Molecule: CC(C)(C)NC(=O)[C@H](Cc1ccccc1)NC(=O)[C@H](Cc1c[nH]c2ccccc12)NC(=O)[C@H](CCCNC(=N)N)NC(=O)Cc1ccccc1 (PhAc-Arg-Trp-Phe-NHtBu)

inhibition [1]: inactive
Molecule: CC(C)(C)C(=O)N[C@@H](CCCNC(=N)N)C(=O)N[C@@H](Cc1c[nH]c2ccccc12)C(=O)N[C@@H](Cc1ccccc1)C(=O)NCc1ccccc1 (Piv-Arg-Trp-Phe-NHBn)

inhibition [3]: 76% | inhibition [4]: 6% | inhibition [5]: 37% | inhibition [6]: 45% | inhibition [7]: 4% | inhibition [8]: 86%
Molecule: H-CDLRWF-OH

inhibition [3]: 58% | inhibition [4]: 10% | inhibition [5]: 41% | inhibition [6]: 34% | inhibition [7]: 7% | inhibition [8]: 75%
Molecule: H-CHLRWL-OH

inhibition [9]: 63% | inhibition [10]: 45% | inhibition [11]: 18% | inhibition [12]: 37% | inhibition [13]: 12% | inhibition [14]: 22%
Molecule: H-CMFYYI-OH
